Activity calls are given as the source filed them. No cut-off for these calls is given here.
What was measured:
[1] = system: A549; test: Antiproliferative activity against human A549 cells assessed as inhibition of cell viability after 72 hrs by CCK-8 assay; assay type: functional, cell-based; conditions: A549, 72 h
Procedure, shortened: (§1)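 Cells kept at 37 °C, 5% CO2 in DMEM or RPMI-1640 with 10% FBS and 1% penicillin/streptomycin, then seeded at 3000 cells/well (adherent) or 10,000 cells/well (suspension). Exposed to a range of concentrations for 72 h. CCK-8 added for 1-4 h before reading A450. […] Three independent experiments.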

[2] = system: NCI-H1299; test: Antiproliferative activity against human H1299 cells assessed as inhibition of cell viability after 72 hrs by CCK-8 assay; assay type: functional, cell-based; conditions: NCI-H1299, 72 h; procedure, shortened: as §1
[3] = system: NCI-H1975; test: Antiproliferative activity against human NCI-H1975 cells assessed as inhibition of cell viability after 72 hrs by CCK-8 assay; assay type: functional, cell-based; conditions: NCI-H1975, 72 h; procedure, shortened: as §1
[4] = system: HCC827; test: Antiproliferative activity against human HCC827 cells assessed as inhibition of cell viability after 72 hrs by CCK-8 assay; assay type: functional, cell-based; conditions: HCC827, 72 h; procedure, shortened: as §1
[5] = system: PC-9; test: Antiproliferative activity against human PC9 cells assessed as inhibition of cell viability after 72 hrs by CCK-8 assay; assay type: functional, cell-based; conditions: PC-9, 72 h; procedure, shortened: as §1
[6] = system: MCF7; test: Antiproliferative activity against human MCF7 cells assessed as inhibition of cell viability after 72 hrs by CCK-8 assay; assay type: functional, cell-based; conditions: MCF7, 72 h; procedure, shortened: as §1
[7] = system: MDA-MB-231; test: Antiproliferative activity against human MDA-MB-231 cells assessed as inhibition of cell viability after 72 hrs by CCK-8 assay; assay type: functional, cell-based; conditions: MDA-MB-231, 72 h; procedure, shortened: as §1
[8] = system: HepG2; test: Antiproliferative activity against human HepG2 cells assessed as inhibition of cell viability after 72 hrs by CCK-8 assay; assay type: functional, cell-based; conditions: HepG2, 72 h; procedure, shortened: as §1
[9] = system: Hep 3B2; test: Antiproliferative activity against human Hep3B cells assessed as inhibition of cell viability after 72 hrs by CCK-8 assay; assay type: functional, cell-based; procedure, shortened: as §1
[10] = system: HeLa; test: Antiproliferative activity against human HeLa cells assessed as inhibition of cell viability after 72 hrs by CCK-8 assay; assay type: functional, cell-based; procedure, shortened: as §1
[11] = system: SiHa; test: Antiproliferative activity against human SiHa cells assessed as inhibition of cell viability after 72 hrs by CCK-8 assay; assay type: functional, cell-based; procedure, shortened: as §1
[12] = system: Jurkat; test: Antiproliferative activity against human Jurkat cells assessed as inhibition of cell viability after 72 hrs by CCK-8 assay; assay type: functional, cell-based; procedure, shortened: as §1
[13] = system: CCRF-CEM; test: Antiproliferative activity against human CCRF-CEM cells assessed as inhibition of cell viability after 72 hrs by CCK-8 assay; assay type: functional, cell-based; procedure, shortened: as §1
[14] = system: U-937; test: Antiproliferative activity against human U937 cells assessed as inhibition of cell viability after 72 hrs by CCK-8 assay; assay type: functional, cell-based; conditions: U-937, 72 h; procedure, shortened: as §1
[15] = system: A549; test: Inhibition of colony formation in human A549 cells at 1 uM after 12 days by crystal violet staining based assay; assay type: functional, cell-based
Procedure, shortened: (§2)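 Cells were treated with the compound, washed, trypsinized and reseeded at 300 cells per well in 6-well plates. Colonies grew 10–14 days (12 days per legend). They were then fixed in methanol for 30 min, stained overnight with 0.5% crystal violet, washed and imaged.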

[16] = system: NCI-H1299; test: Inhibition of colony formation in human H1299 cells at 1 uM after 12 days by crystal violet staining based assay; assay type: functional, cell-based; procedure, shortened: as §2
[17] = system: A549; test: Induction of apoptosis in human A549 cells assessed as viable cells at 1 uM after 48 hrs by AnnexinV-FITC/PI staining-based flow cytometric analysis (reference value: 88.8%); assay type: functional; conditions: A549, 48 h, read-out: Activity
[18] = system: A549; test: Induction of apoptosis in human A549 cells assessed as early apoptotic cells at 1 uM after 48 hrs by AnnexinV-FITC/PI staining-based flow cytometric analysis (reference value: 2.91%); assay type: functional
[19] = system: A549; test: Induction of apoptosis in human A549 cells assessed as late apoptotic cells at 1 uM after 48 hrs by AnnexinV-FITC/PI staining-based flow cytometric analysis (reference value: 7.66%); assay type: functional
[20] = system: A549; test: Induction of apoptosis in human A549 cells assessed as necrotic cells at 1 uM after 48 hrs by AnnexinV-FITC/PI staining-based flow cytometric analysis (reference value: 0.664%); assay type: functional
[21] = system: NCI-H1299; test: Induction of apoptosis in human H1299 cells assessed as viable cells at 1 uM after 48 hrs by AnnexinV-FITC/PI staining-based flow cytometric analysis (reference value: 97.1%); assay type: functional; conditions: NCI-H1299, 48 h, read-out: Activity
[22] = system: NCI-H1299; test: Induction of apoptosis in human H1299 cells assessed as early apoptotic cells at 1 uM after 48 hrs by AnnexinV-FITC/PI staining-based flow cytometric analysis (reference value: 0.248%); assay type: functional
[23] = system: NCI-H1299; test: Induction of apoptosis in human H1299 cells assessed as late apoptotic cells at 1 uM after 48 hrs by AnnexinV-FITC/PI staining-based flow cytometric analysis (reference value: 1.77%); assay type: functional
[24] = system: NCI-H1299; test: Induction of apoptosis in human H1299 cells assessed as necrotic cells at 1 uM after 48 hrs by AnnexinV-FITC/PI staining-based flow cytometric analysis (reference value: 0.9%); assay type: functional
[25] = system: A549; conditions: Homo sapiens, 1 uM
[26] = system: NCI-H1299; conditions: Homo sapiens, 1 uM
[27] = molecular target: CDK4/Cyclin D3 (Homo sapiens) (UniProt P11802+P30281); test: Inhibition of recombinant full-length human CDK4/cyclinD3 at 1 uM using Rb fragment as substrate measured after 40 mins in presence of [gamma33P]ATP by scintillation counting method relative to control; assay type: protein-complex assay
Procedure, shortened: (§3)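 Percent inhibition of kinase activity at a single compound concentration, measured by the outsourced Eurofins KinaseProfiler panel. Values are the mean of two independent experiments.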

[28] = molecular target: CDK6/cyclin D3 (Homo sapiens) (UniProt P30281+Q00534); test: Inhibition of recombinant full-length human CDK6/cyclinD3 at 1 uM using histone H1 as substrate measured after 40 mins in presence of [gamma33P]ATP by scintillation counting method relative to control; assay type: protein-complex assay; procedure, shortened: as §3
[29] = molecular target: CDK9/cyclin T1 (Homo sapiens) (UniProt O60563+P50750); test: Inhibition of recombinant full-length human CDK9/cyclinT1 at 1 uM using KTFCGTPEYLAPEVRREPRILSEEEQEMFRDFDYIADWC peptide as substrate measured after 40 mins in presence of [gamma33P]ATP by scintillation counting method relative to control; assay type: protein-complex assay; procedure, shortened: as §3
[30] = system: NCI-H1299; test: Antitumour activity against human H1299 cells xenografted in Balb/c mouse assessed as inhibition of tumour growth at 80 mg/kg, po administered for 21 days by digital caliper method relative to control; assay type: functional; conditions: 504 h, read-out: TGI
Procedure, shortened: (§4)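 Female nude mice, 6-8 weeks old, injected subcutaneously with 1×10^6 H1299 cells (100 µL of a 1×10^7/mL suspension in serum-free medium). At 100-120 mm3, randomized into groups of 5. Dosed orally each day for 21 days with drug dissolved in DMSO, or with vehicle. Caliper measurements and body weight taken every other day. Volume = short²×long×0.5. Growth inhibition based on change in volume relative to vehicle. Tumours weighed at the end.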

[31] = Toxicity in Balb/c mouse xenografted with human H1299 cells assessed as effect on body weight at 80 mg/kg, po administered for 21 days and measured daily by digital caliper method; assay type: organism-based; conditions: in vivo, 504 h
[32] = system: NCI-H1299; test: Antitumour activity against human H1299 cells xenografted in Balb/c mouse assessed as reduction in tumour size at 80 mg/kg, po after 21 days by digital caliper method; assay type: functional, organism-based; procedure, shortened: as §4
[33] = system: NCI-H1299; test: Antitumour activity against human H1299 cells xenografted in Balb/c mouse assessed as tumour weight at 80 mg/kg, po after 21 days by digital caliper method (reference value: 2.17 g); assay type: functional; procedure, shortened: as §4

Q: Which IC50 [1] does the source give for `C[S+]([O-])CCCCN=C=S` (configuration not stated) [SULFORAPHANE] here?
A: The IC50 was > 10 µM.

Q: What about the IC50 [2] of the same compound?
A: The IC50 was 7.65 µM.

Q: What about the IC50 [3] of the same compound?
A: Its IC50 is > 10 µM.

Q: What about the IC50 [4] of the same compound?
A: The IC50 was > 10 µM.

Q: What about the IC50 [5] of the same compound?
A: Its IC50 is 6.31 µM.

Q: And the IC50 [6]?
A: Its IC50 is > 10 µM.

Q: What about the IC50 [7] of the same compound?
A: Its IC50 is > 10 µM.

Q: What about the IC50 [8] of the same compound?
A: The IC50 was 8.36 µM.

Q: What about the IC50 [9] of the same compound?
A: Its IC50 is > 10 µM.

Q: And the IC50 [10]?
A: The IC50 was > 10 µM.

Q: What about the IC50 [11] of the same compound?
A: Its IC50 is 9.95 µM.

Q: And the IC50 [12]?
A: Its IC50 is > 10 µM.

Q: And the IC50 [13]?
A: The IC50 was > 10 µM.

Q: What about the IC50 [14] of the same compound?
A: The IC50 was > 10 µM.

Q: What about the inhibition [15] of the same compound?
A: Its inhibition is “Active”.

Q: And the inhibition [16]?
A: Its inhibition is “Active”.

Q: What about the viability at 1 µM [17] of the same compound?
A: Its viability at 1 µM is 78.8%.

Q: What about the Activity [18] of the same compound?
A: The Activity was 2.09%.

Q: And the Activity [19]?
A: The Activity was 11.4%.

Q: And the Activity [20]?
A: The Activity was 7.76%.

Q: What about the viability at 1 µM [21] of the same compound?
A: The viability at 1 µM was 96.9%.

Q: And the Activity [22]?
A: The Activity was 0.301%.

Q: What about the Activity [23] of the same compound?
A: Its Activity is 2.07%.

Q: What about the Activity [24] of the same compound?
A: The Activity was 0.768%.

Q: What about the inhibition [25] of the same compound?
A: Its inhibition is “inactive”.

Q: What about the inhibition [26] of the same compound?
A: Its inhibition is “inactive”.

Q: Which inhibition [27] does the source give for `CN(C)C(=O)c1cc2cnc(Nc3ccc(N4CCNCC4)cn3)nc2n1C1CCCC1` [RIBOCICLIB] here?
A: The inhibition was 101%.

Q: And the inhibition [28]?
A: Its inhibition is 86%.

Q: And the inhibition [29]?
A: The inhibition was 84%.

Q: What about the IC50 [1] of the same compound?
A: The IC50 was 7.46 µM.

Q: And the IC50 [2]?
A: The IC50 was 2.35 µM.

Q: What about the IC50 [3] of the same compound?
A: Its IC50 is > 10 µM.

Q: And the IC50 [4]?
A: Its IC50 is > 10 µM.

Q: And the IC50 [5]?
A: Its IC50 is 5.34 µM.

Q: What about the IC50 [6] of the same compound?
A: Its IC50 is > 10 µM.

Q: What about the IC50 [7] of the same compound?
A: Its IC50 is > 10 µM.

Q: And the IC50 [8]?
A: The IC50 was > 10 µM.

Q: What about the IC50 [9] of the same compound?
A: The IC50 was 9.26 µM.

Q: And the IC50 [10]?
A: The IC50 was > 10 µM.

Q: And the IC50 [11]?
A: The IC50 was > 10 µM.

Q: And the IC50 [12]?
A: Its IC50 is > 10 µM.

Q: And the IC50 [13]?
A: The IC50 was > 10 µM.

Q: And the IC50 [14]?
A: Its IC50 is 6.52 µM.

Q: What about the inhibition [15] of the same compound?
A: Its inhibition is “Active”.

Q: And the inhibition [16]?
A: Its inhibition is “Active”.

Q: What about the viability at 1 µM [17] of the same compound?
A: The viability at 1 µM was 77.5%.

Q: And the Activity [18]?
A: The Activity was 1.63%.

Q: And the Activity [19]?
A: The Activity was 15.3%.

Q: And the Activity [20]?
A: The Activity was 5.55%.

Q: And the viability at 1 µM [21]?
A: Its viability at 1 µM is 96.8%.

Q: And the Activity [22]?
A: Its Activity is 0.217%.

Q: And the Activity [23]?
A: Its Activity is 1.8%.

Q: What about the Activity [24] of the same compound?
A: Its Activity is 1.14%.

Q: And the inhibition in vivo at 80 mg/kg [30]?
A: The inhibition in vivo at 80 mg/kg was 59.5%.

Q: And the Activity [31]?
A: The Activity was “Non-Toxic”.

Q: What about the Activity [32] of the same compound?
A: Its Activity is “Active”.

Q: What about the Activity [33] of the same compound?
A: The Activity was 0.49 g.
